One may read the EC50 as the concentration at which the effect is half-maximal. The low end stands for higher potency in that assay, the high end for lower potency in that assay.

From ChEMBL document CHEMBL1132160, “Structure-antiviral activity relationship in the series of pyrimidine and purine N-[2-(2-phosphonomethoxy)ethyl] nucleotide analogues. 1. Derivatives substituted at the carbon atoms of the base” (J Med Chem, 1999) come the findings set out here.

≈ marks a conversion by molar mass, not a printed value. A value given as a limit tells only on which side of the number the result lay.

Assay [1] relates to Human alphaherpesvirus 1. Kind of assay: Inhibitory activity against herpes simplex virus type 1 (HSV-1) KOS strain. Format: functional, organism-based. Summed up:
(§1)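 Confluent E6SM cell cultures were inoculated with 100 CCID50 of virus and allowed 1 h for adsorption. Residual virus was then removed, and the cells were incubated with test compound at 400, 200, 100, ... μg/mL. Viral cytopathicity was scored once it reached completion in untreated infected controls.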

In assay [2] the test system is Human alphaherpesvirus 2. Kind of assay: Inhibitory activity against herpes simplex virus type 2 (HSV-2) Lyons strain. The format is functional, organism-based. Summed up:
as §1

Assay [3] can be described thus: Inhibitory activity against herpes simplex virus type 2 (HSV-2) 196 strain. The format is functional. Summed up: as §1
Assay [4] concerns Human alphaherpesvirus 1. Kind of assay: Inhibitory activity against herpes simplex virus type 1 (HSV-1) McIntyre strain. Format: functional, organism-based. Summed up: as §1
Assay [5] concerns Cytomegalovirus. Kind of assay: Inhibitory activity against cytomegalovirus (CMV) Davis strain. Format: functional, organism-based. As to conditions: Human betaherpesvirus 5. The method in brief: (§2)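 HEL cell cultures, grown to confluence, received 100 CCID50 of virus. After 1 h adsorption, the inoculum was removed and the cultures were incubated with serial concentrations of compound (400, 200, 100, ... μg/mL).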

Assay [6] has as its system Human immunodeficiency virus 1. Kind of assay: Inhibition of human immunodeficiency virus type 1 (HIV-1) induced cytopathogenicity in CEM cells. The conditions noted are these: Human immunodeficiency virus 1, CCRF-CEM. Format: functional, organism-based. Summed up:
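CEM cells (~3 × 10⁵ cells/mL) were infected with 100 CCID50 of HIV-1 (IIIB)/mL and plated with dilutions of compound. After 4 days at 37 °C, giant cell formation was assessed microscopically.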
A general note: Cytopathic effects are the visible damage that an infection or toxin causes in cultured cells.

For assay [7], the system named is Cytomegalovirus. Kind of assay: Inhibitory activity against cytomegalovirus (CMV) AD 169 strain. Format: functional, organism-based. As to conditions: Human betaherpesvirus 5. The method in brief:
as §2

The test system of assay [8] is Vaccinia virus. Kind of assay: Inhibitory activity against vaccinia virus (VV). The format is functional, organism-based. The conditions noted are these: Orthopoxvirus vaccinia. Summed up:
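Confluent E6SM cell cultures were inoculated with 100 CCID50 of virus and left for 1 h adsorption, then residual virus was removed. Cultures were incubated with test compound at serial concentrations (400, 200, 100, ... μg/mL). Virus-induced cytopathicity was scored once it reached completion in untreated infected control cultures.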

Assay [9] has as its system Human alphaherpesvirus 2. Kind of assay: Inhibitory activity against herpes simplex virus type 2 (HSV-2) G strain. The format is functional, organism-based. The method in brief: as §1
The nature of assay [10]: Inhibitory activity against murine sarcoma virus induced transformation of murine C3H/3T3 embryo fibroblasts. The format is functional, Mus musculus. The method in brief: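 Murine C3H/3T3 embryo fibroblasts were seeded at 5 × 10⁵ cells/mL. After 24 h they were infected with 80 focus-forming units of MSV for 90–120 min at 37 °C. The medium was then replaced with fresh medium containing various compound concentrations, and transformation was examined microscopically after 6 days.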

Assay [11] has as its system Human immunodeficiency virus 2. Kind of assay: Inhibition of human immunodeficiency virus type 2 (HIV-2) induced cytopathogenicity in CEM cells. Format: functional, organism-based. As to conditions: Human immunodeficiency virus 2, CCRF-CEM.
Assay [12] relates to Human alphaherpesvirus 1. Briefly: Inhibition of herpes simplex virus type 1 (HSV-1) F strain. The format is functional, organism-based. The method in brief:
as §1

Assay [13] deals with Human immunodeficiency virus 1. Kind of assay: Inhibitory activity of compound against human immunodeficiency virus type 1 (HIV-1) induced cytopathogenicity in MT-4 cells. The conditions noted are these: Human immunodeficiency virus 1, MT4. The format is functional, organism-based. The method in brief:
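Human MT-4 cells (~4 × 10⁵ cells/mL) were infected with 100 CCID50 of HIV-1 (IIIB)/mL and seeded into wells containing compound dilutions. After 5 days at 37 °C, viable cells were counted by trypan blue exclusion in a blood cell counting chamber.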

The test system of assay [14] is Human immunodeficiency virus 2. Briefly: Inhibitory activity against human immunodeficiency virus type 2 (HIV-2) induced cytopathogenicity in MT-4 cells. Format: functional, organism-based. As to conditions: Human immunodeficiency virus 2, MT4.

For `Nc1nc(N)c2nc(Br)n(CCOCP(=O)(O)O)c2n1`, the EC50 in assay [1] was 20 µg/mL (≈ 54.5 µM); in assay [2], 20 µg/mL (≈ 54.5 µM); in [3], 70 µg/mL (≈ 191 µM); in assay [4] it was 20 µg/mL (≈ 54.5 µM); in assay [5] it was 12 µg/mL (≈ 32.7 µM); in [6], > 100 µg/mL. For the same compound, the EC50 was 8 µg/mL (≈ 21.8 µM) in assay [7]; 300 µg/mL (≈ 817 µM) in assay [8]; 20 µg/mL (≈ 54.5 µM) in assay [9]; 2.43 µg/mL (≈ 6.62 µM) in assay [10]; > 100 µg/mL in assay [11]; 7 µg/mL (≈ 19.1 µM) in [12].

Consider `CC(C)OP(=O)(COCCn1cnc2c(N)nc(N)nc21)OC(C)C`, for which the half-maximal effective concentration (EC50) was 240 µg/mL (≈ 645 µM) in assay [1]; 240 µg/mL (≈ 645 µM) in [2]; > 100 µg/mL in assay [13]; 240 µg/mL (≈ 645 µM) in [3]; 89 µg/mL (≈ 239 µM) in assay [4]; 2 µg/mL (≈ 5.37 µM) in [5]. The EC50 in assay [6] is > 100 µg/mL; in [7], 2 µg/mL (≈ 5.37 µM); in assay [9], > 400 µg/mL; in [12], 240 µg/mL (≈ 645 µM).

Consider `CC(C)CCCCCOP(=O)(O)COCCn1cnc2c(O)nc(N)nc21`, for which the EC50 in [1] is 240 µg/mL (≈ 598 µM); in assay [2], 240 µg/mL (≈ 598 µM); in assay [13], > 100 µg/mL; in assay [3], 240 µg/mL (≈ 598 µM); in [4] it was 240 µg/mL (≈ 598 µM); in assay [14], > 100 µg/mL. In addition, the concentration for a half-maximal effect (EC50) in assay [5] is > 50 µg/mL; in assay [7], > 50 µg/mL; in assay [9], 240 µg/mL (≈ 598 µM); in assay [12], 240 µg/mL (≈ 598 µM).

Regarding `CCOP(=O)(O)COCCn1cnc2c(O)nc(N)nc21`, the EC50 is 2 µg/mL (≈ 6.3 µM) in assay [1]; 2 µg/mL (≈ 6.3 µM) in assay [2]; 2.6 µg/mL (≈ 8.2 µM) in assay [13]; 2 µg/mL (≈ 6.3 µM) in assay [3]; 2 µg/mL (≈ 6.3 µM) in assay [4]; 0.15 µg/mL (≈ 0.473 µM) in [5]. Also, the EC50 in assay [7] came to 0.15 µg/mL (≈ 0.473 µM); in assay [8], 20 µg/mL (≈ 63 µM); in [9] it was 0.7 µg/mL (≈ 2.21 µM); in [10], 0.24 µg/mL (≈ 0.757 µM); in assay [12], 2 µg/mL (≈ 6.3 µM).

On to `Nc1nc(=O)n(CCOCP(=O)(O)O)cc1Br`, for which the EC50 in [1] was 20 µg/mL (≈ 61 µM); in assay [2], 70 µg/mL (≈ 213 µM); in assay [3] it was 100 µg/mL (≈ 305 µM); in assay [4], 70 µg/mL (≈ 213 µM); in assay [5] it was 33 µg/mL (≈ 101 µM); in [6], > 100 µg/mL. The concentration giving a half-maximal response (EC50) in assay [7] was 30 µg/mL (≈ 91.4 µM); in [8], > 400 µg/mL; in [9] it was 150 µg/mL (≈ 457 µM); in assay [10], 19.2 µg/mL (≈ 58.5 µM); in assay [11], > 100 µg/mL; in assay [12], 40 µg/mL (≈ 122 µM).

For `O=P(O)(O)COCCn1cnc2c(S)ncnc21`, the concentration giving a half-maximal response (EC50) in assay [1] is > 400 µg/mL; in assay [2], > 400 µg/mL; in assay [3], > 400 µg/mL; in assay [4] it was > 400 µg/mL; in assay [5] it was 20 µg/mL (≈ 68.9 µM); in [6], > 100 µg/mL. The 50% effective concentration (EC50) in assay [7] was 25 µg/mL (≈ 86.1 µM); in [8] it was > 400 µg/mL; in [9], > 400 µg/mL; in assay [10], > 200 µg/mL; in assay [11] it was > 100 µg/mL; in assay [12], > 400 µg/mL.

As for `NC1=NC2N=CC=NC2C(=O)N1CCOCP(=O)(O)O` (stereo unspecified), the EC50 in assay [1] was 70 µg/mL (≈ 231 µM); in assay [2], 70 µg/mL (≈ 231 µM); in [3], 150 µg/mL (≈ 495 µM); in assay [4], 150 µg/mL (≈ 495 µM); in [5], > 50 µg/mL; in assay [6], > 100 µg/mL. For the same compound, the EC50 was > 50 µg/mL in [7]; 200 µg/mL (≈ 660 µM) in [8]; 70 µg/mL (≈ 231 µM) in assay [9]; 26.5 µg/mL (≈ 87.4 µM) in assay [10]; > 100 µg/mL in [11]; 150 µg/mL (≈ 495 µM) in assay [12].

With `CC(C)OP(=O)(COCCn1c(Br)nc2c(N)nc(N)nc21)OC(C)C`, the 50% effective concentration (EC50) was > 400 µg/mL in assay [1]; 300 µg/mL (≈ 665 µM) in assay [2]; > 400 µg/mL in assay [3]; > 400 µg/mL in [4]; 20 µg/mL (≈ 44.3 µM) in assay [5]; > 100 µg/mL in assay [6]. The EC50 was 25 µg/mL (≈ 55.4 µM) in assay [7]; > 400 µg/mL in assay [8]; > 400 µg/mL in [9]; > 40 µg/mL in [10]; > 100 µg/mL in [11]; > 400 µg/mL in [12].
